Experiments:
[1] = Inhibition of binding of biotinylated mouse BIM BH3-26mer peptide to GST-tagged mouse BCL-Xl delta C25 mutant by AlphaScreen/[…] assay
Procedure, shortened: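 Bead-based AlphaScreen competition: compounds titrated by serial dilution from 150 µM against GST-BCL-XL ΔC25 (0.6 nM final) and biotinylated BIM BH3 26-mer (5.0 nM final). Anti-GST acceptor and streptavidin donor beads at 15 µg/mL each. Protein/acceptor and peptide/donor pairs pre-incubated 30 min. Compound plus protein complex 30 min, then peptide complex 4 h at room temperature. 1% DMSO final. IC50 from at least two separate experiments.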

[2] = Inhibition of binding of wild type mBIMBH3 peptide to human Bcl-2 delta C22 mutant by surface plasmon resonance competition experiment
Procedure, shortened: (§1)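 Solution competition SPR: recombinant pro-survival protein (10 nM) incubated 2 h with compound (25–0.024 µM) in HEPES 10 mM, 150 mM NaCl, 3.4 mM EDTA, 0.005% Tween 20, pH 7.4. Mixture then injected over CM5 chip bearing immobilized wild-type mBIMBH3 26-mer, with inert mutant mBIMBH3 surface as reference. IC50 is the mean of three independent experiments ± SEM.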

[3] = Inhibition of binding of wild type mBIMBH3 peptide to human Bcl-XL delta C24 mutant by surface plasmon resonance competition experiment; procedure, shortened: as §1
[4] = target: Bcl-2-related protein A1 (Mus musculus) (UniProt Q07440); experiment: Inhibition of binding of wild type mBIMBH3 peptide to mouse Bcl-2-related protein A1 by surface plasmon resonance competition experiment
Bcl-2-like protein 2 = Bcl-2-like protein 2 (Homo sapiens, UniProt Q92843, A128E/C29S); experiment: Inhibition of binding of wild type mBIMBH3 peptide to human Bcl-W delta C29 (C29S/A128E) mutant by surface plasmon resonance competition experiment; procedure, shortened: as §1
[5] = Inhibition of binding of wild type mBIMBH3 peptide to human/mouse chimeric MCL1 by surface plasmon resonance competition experiment; procedure, shortened: as §1
Bcl-2-like protein 1 [6] = target: T1, Bcl-2-like protein 1 (Homo sapiens, UniProt Q07817); experiment: Direct binding affinity to free Bcl-XL (unknown origin) assessed as […] measured for 60 secs by surface plasmon resonance
Procedure, shortened: (§2)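 Biacore S51 direct binding. GST-BCL-XL captured on an amine-coupled anti-GST antibody surface (about 1200 RU), in phosphate buffer pH 7.4 with 150 mM NaCl, 1 mM EDTA, 0.03% Tween 20 and 5% DMSO. Each cycle, 30 nM wt-BIM 26-mer pre-blocks the groove on the reference spot. Double referencing, 4–6% DMSO solvent correction, 1:1 fit with mass transport; Kd = kd/ka.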

Bcl-2-like protein 1 [7] = target: T1, Bcl-2-like protein 1; experiment: Direct binding affinity to Bcl-XL (unknown origin) pre-saturated with 26-mer-wt-Bim assessed as dissociation constant measured for 120 secs by surface plasmon resonance; procedure, shortened: as §2

T1 sequence (Q07817 whole entry): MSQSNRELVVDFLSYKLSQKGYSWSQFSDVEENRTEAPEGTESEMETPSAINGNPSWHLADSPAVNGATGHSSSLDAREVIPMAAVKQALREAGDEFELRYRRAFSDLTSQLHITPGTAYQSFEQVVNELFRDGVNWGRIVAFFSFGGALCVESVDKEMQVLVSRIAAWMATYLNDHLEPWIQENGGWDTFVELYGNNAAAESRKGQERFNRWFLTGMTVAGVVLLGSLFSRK
Sequence of Bcl-2-related protein A1 (Mus musculus) (Q07440 whole entry, looked up): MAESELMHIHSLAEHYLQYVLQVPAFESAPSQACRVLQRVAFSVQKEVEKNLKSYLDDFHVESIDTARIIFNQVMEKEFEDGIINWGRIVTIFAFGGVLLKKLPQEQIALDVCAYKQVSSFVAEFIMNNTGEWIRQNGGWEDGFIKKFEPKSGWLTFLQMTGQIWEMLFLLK
Sequence of Bcl-2-like protein 2 (Q92843 2-193 C29S/A128E limits assumed): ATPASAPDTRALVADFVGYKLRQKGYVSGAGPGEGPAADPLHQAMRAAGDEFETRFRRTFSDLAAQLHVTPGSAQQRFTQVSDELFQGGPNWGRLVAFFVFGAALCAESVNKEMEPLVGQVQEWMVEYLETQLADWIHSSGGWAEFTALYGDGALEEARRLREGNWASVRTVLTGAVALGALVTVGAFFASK

Question: Which IC50 [1] does the source give for CCCN(C(=O)N[C@@H](CSCC(C)C)C(=O)O)C(=O)c1cccc(C#Cc2ccccc2)c1 here?
Answer: 15 µM

Question: With CCCN(C(=O)N[C@@H](CSCCCc1ccccc1)C(=O)O)C(=O)c1cccc(C#Cc2ccccc2)c1 as the molecule, how does the IC50 [1] read?
Answer: 73 µM

Question: For CCCN(C(=O)N[C@@H](CSCc1ccccc1-c1ccccc1)C(=O)O)C(=O)c1cccc(C#Cc2ccccc2)c1, which IC50 [1] is on record?
Answer: 146 µM

Question: With CCCN(C(=O)N[C@@H](CSCCc1ccccc1)C(=O)O)C(=O)c1cccc(C#Cc2ccccc2)c1 as the molecule, how does the IC50 [1] read?
Answer: 21 µM

Question: With CCCN(C(=O)N[C@@H](CSc1ccccc1)C(=O)O)C(=O)c1cccc(C#Cc2ccccc2)c1 as the molecule, how does the IC50 [1] read?
Answer: 25 µM

Question: For CCCN(C(=O)N[C@@H](CSCc1ccc(OC)cc1)C(=O)O)C(=O)c1cccc(C#Cc2ccccc2)c1, which IC50 [1] is on record?
Answer: 21 µM

Question: Which IC50 [1] does the source give for CCCN(C(=O)N[C@@H](CSCC(C)C)C(=O)O)C(=O)c1cccc(C#Cc2cccc(F)c2)c1 here?
Answer: 69 µM

Question: For CCCN(C(=O)N[C@@H](CSCC(C)C)C(=O)O)C(=O)c1cccc(C#Cc2ccc(F)cc2)c1, which IC50 [1] is on record?
Answer: 9 µM

Question: For CCCN(C(=O)N[C@@H](CSCC(C)C)C(=O)O)C(=O)c1cccc(C#Cc2ccccc2C)c1, which IC50 [1] is on record?
Answer: 57 µM

Question: With CCCN(C(=O)N[C@@H](CSCC(C)C)C(=O)O)C(=O)c1cccc(C#Cc2cccc(C)c2)c1 as the molecule, how does the IC50 [1] read?
Answer: 51 µM

Question: For CCCN(C(=O)N[C@@H](CSCC(C)C)C(=O)O)C(=O)c1cccc(C#Cc2ccc(C)cc2)c1, which IC50 [1] is on record?
Answer: 50 µM

Question: Which IC50 [1] does the source give for CCCN(C(=O)N[C@@H](CSCC(C)C)C(=O)O)C(=O)c1cccc(C#Cc2ccc(Oc3ccccc3)cc2)c1 here?
Answer: > 150 µM

Question: With CCCN(C(=O)N[C@@H](CSCC(C)C)C(=O)O)C(=O)c1cccc(C#Cc2ccc(C(C)(C)C)cc2)c1 as the molecule, how does the IC50 [1] read?
Answer: > 150 µM

Question: Which IC50 [1] does the source give for CCCN(C(=O)N[C@@H](CSCC(C)C)C(=O)O)C(=O)c1cccc(C#Cc2ccncc2)c1 here?
Answer: > 150 µM

Question: For CCCN(C(=O)N[C@@H](CSCC(C)C)C(=O)O)C(=O)c1cccc(C#Cc2cccnc2)c1, which IC50 [1] is on record?
Answer: > 150 µM

Question: With CCCN(C(=O)N[C@@H](CSCC(C)C)C(=O)O)C(=O)c1cccc(C#Cc2ccccc2F)c1 as the molecule, how does the IC50 [1] read?
Answer: 39 µM

Question: Which IC50 [2] does the source give for CCCN(C(=O)N[C@@H](CSCC(C)C)C(=O)O)C(=O)c1cccc(C#Cc2ccc(F)cc2F)c1 here?
Answer: > 25 µM

Question: And the IC50 [3]?
Answer: 4.4 µM

Question: What about the IC50 [1] of the same molecule?
Answer: 22 µM

Question: What about the IC50 [4] of the same molecule?
Answer: > 25 µM

Question: And the IC50 (Bcl-2-like protein 2)?
Answer: > 25 µM

Question: What about the IC50 [5] of the same molecule?
Answer: > 25 µM

Question: What about the Kd (Bcl-2-like protein 1 [6]) of the same molecule?
Answer: 4.9 µM

Question: What about the Kd (Bcl-2-like protein 1 [7]) of the same molecule?
Answer: 2.1 µM

Question: Which IC50 [1] does the source give for CCCN(C(=O)N[C@@H](CSCc1ccc(Br)cc1)C(=O)O)C(=O)c1cccc(C#Cc2ccc(F)cc2F)c1 here?
Answer: 13 µM

Question: And the Kd (Bcl-2-like protein 1 [6])?
Answer: 6.9 µM

Question: And the Kd (Bcl-2-like protein 1 [7])?
Answer: 4 µM

Question: For CCCN(C(=O)N[C@@H](Cc1c[nH]c2ccccc12)C(=O)O)C(=O)c1cccc(-c2ccccc2)c1, which IC50 [1] is on record?
Answer: 108 µM

Question: With CCCN(C(=O)NCCSCc1ccccc1)C(=O)c1cccc(-c2ccccc2)c1 as the molecule, how does the IC50 [1] read?
Answer: > 150 µM

Question: Which IC50 [1] does the source give for CCCN(C(=O)N[C@@H](CSCc1ccccc1)C(=O)OC)C(=O)c1cccc(-c2ccccc2)c1 here?
Answer: > 150 µM

Question: For CCCN(C(=O)N[C@@H](CSCc1ccccc1)C(N)=O)C(=O)c1cccc(-c2ccccc2)c1, which IC50 [1] is on record?
Answer: > 150 µM

Question: For CCCN(C(=O)N[C@@H](CSCc1ccccc1)C(=O)O)C(=O)c1cccc(-c2ccc(F)cc2)c1, which IC50 [1] is on record?
Answer: 125 µM

Question: With CCCN(C(=O)N[C@@H](CSCc1ccccc1)C(=O)O)C(=O)c1cccc(-c2ccc(C)cc2)c1 as the molecule, how does the IC50 [1] read?
Answer: 77 µM

Question: With CCCN(C(=O)N[C@@H](CSCc1ccccc1)C(=O)O)C(=O)c1cccc(-c2ccccc2Cl)c1 as the molecule, how does the IC50 [1] read?
Answer: 102 µM

Question: With CCCN(C(=O)N[C@@H](CSCc1ccccc1)C(=O)O)C(=O)c1cccc(-c2ccc(OC)cc2)c1 as the molecule, how does the IC50 [1] read?
Answer: > 150 µM

Question: With CCCN(C(=O)N[C@@H](CSCc1ccccc1)C(=O)O)C(=O)c1cccc(-c2ccc(Cl)cc2)c1 as the molecule, how does the IC50 [1] read?
Answer: 86 µM

Question: For CCCN(C(=O)N[C@@H](CSCc1ccccc1)C(=O)O)C(=O)c1cccc(-c2ccc(Cl)c(Cl)c2)c1, which IC50 [1] is on record?
Answer: 78 µM

Question: Which IC50 [1] does the source give for CCCN(C(=O)N[C@@H](CSCc1ccccc1)C(=O)O)C(=O)c1cccc(-c2cccc3ccccc23)c1 here?
Answer: 62 µM

Question: For CCCN(C(=O)N[C@@H](CSCc1ccccc1)C(=O)O)C(=O)c1cccc(-c2ccc3ccccc3c2)c1, which IC50 [1] is on record?
Answer: 63 µM

Question: For CCCN(C(=O)N[C@@H](CSCc1ccccc1)C(=O)O)C(=O)c1cccc(Cc2ccccc2)c1, which IC50 [1] is on record?
Answer: > 150 µM

Question: With CCCN(C(=O)N[C@@H](CSCc1ccccc1)C(=O)O)C(=O)c1cccc(C#Cc2ccccc2)c1 as the molecule, how does the IC50 [1] read?
Answer: 35 µM

Question: Which IC50 [1] does the source give for CCCN(C(=O)N[C@@H](CSCc1ccccc1)C(=O)O)C(=O)c1cccc(/C=C/c2ccccc2)c1 here?
Answer: 141 µM

Question: For CCCN(C(=O)N[C@@H](CSCc1ccccc1)C(=O)O)C(=O)c1cccc(CCc2ccccc2)c1, which IC50 [1] is on record?
Answer: 55 µM

Question: With CCCSC[C@H](NC(=O)N(CCC)C(=O)c1cccc(C#Cc2ccccc2)c1)C(=O)O as the molecule, how does the IC50 [1] read?
Answer: 21 µM

Question: For CCCN(C(=O)N[C@@H](CSC(C)C)C(=O)O)C(=O)c1cccc(C#Cc2ccccc2)c1, which IC50 [1] is on record?
Answer: 33 µM

Question: Which IC50 [1] does the source give for CCCN(C(=O)N[C@@H](CSCC1CCCCC1)C(=O)O)C(=O)c1cccc(C#Cc2ccccc2)c1 here?
Answer: 42 µM

Question: With CCN(C(=O)N[C@@H](CSCc1ccccc1)C(=O)O)C(=O)c1cccc(-c2ccccc2)c1 as the molecule, how does the IC50 [1] read?
Answer: 128 µM

Question: With CCCN(C(=O)N[C@@H](CSCc1ccccc1)C(=O)O)C(=O)c1cccc(-c2ccccc2)c1 as the molecule, how does the IC50 [1] read?
Answer: 109 µM

Question: For CCCCN(C(=O)N[C@@H](CSCc1ccccc1)C(=O)O)C(=O)c1cccc(-c2ccccc2)c1, which IC50 [1] is on record?
Answer: 138 µM

Question: Which IC50 [1] does the source give for CCC(C)N(C(=O)N[C@@H](CSCc1ccccc1)C(=O)O)C(=O)c1cccc(-c2ccccc2)c1 (some centres undefined) here?
Answer: > 150 µM

Question: With CC(C)N(C(=O)N[C@@H](CSCc1ccccc1)C(=O)O)C(=O)c1cccc(-c2ccccc2)c1 as the molecule, how does the IC50 [1] read?
Answer: > 150 µM

Question: For O=C(O)[C@H](CSCc1ccccc1)NC(=O)N(Cc1ccccc1)C(=O)c1cccc(-c2ccccc2)c1, which IC50 [1] is on record?
Answer: > 150 µM

Question: With Cc1ccc(CN(C(=O)N[C@@H](CSCc2ccccc2)C(=O)O)C(=O)c2cccc(-c3ccccc3)c2)cc1 as the molecule, how does the IC50 [1] read?
Answer: > 150 µM

Question: With CCCN(C(=O)NC)C(=O)c1cccc(-c2ccccc2)c1 as the molecule, how does the IC50 [1] read?
Answer: > 150 µM

Question: With CCCN(C(=O)N[C@@H](CC(C)C)C(=O)O)C(=O)c1cccc(-c2ccccc2)c1 as the molecule, how does the IC50 [1] read?
Answer: > 150 µM

Question: With CCCN(C(=O)N[C@@H](Cc1ccccc1)C(=O)O)C(=O)c1cccc(-c2ccccc2)c1 as the molecule, how does the IC50 [1] read?
Answer: > 150 µM

Question: With CCCN(C(=O)N[C@@H](Cc1ccc(O)cc1)C(=O)O)C(=O)c1cccc(-c2ccccc2)c1 as the molecule, how does the IC50 [1] read?
Answer: > 150 µM

Question: For CCCN(C(=O)N[C@@H](CCc1ccccc1)C(=O)O)C(=O)c1cccc(-c2ccccc2)c1, which IC50 [1] is on record?
Answer: > 150 µM

Question: With CCCN(C(=O)N[C@@H](Cc1ccc2ccccc2c1)C(=O)O)C(=O)c1cccc(-c2ccccc2)c1 as the molecule, how does the IC50 [1] read?
Answer: > 150 µM

Question: Which results are given for O=C(NS(=O)(=O)c1ccc(NCCSc2ccccc2)c([N+](=O)[O-])c1)c1ccc(-c2ccc(F)cc2)cc1?
Answer: IC50 [2]: 14.7 µM; IC50 [3]: 0.196 µM; IC50 [4]: 14.2 µM; IC50 (Bcl-2-like protein 2): > 25 µM; IC50 [5]: 22 µM

From ChEMBL document CHEMBL3124762, “De-novo designed library of benzoylureas as inhibitors of BCL-XL: synthesis, structural and biochemical characterization” (J Med Chem, 2014)
